A selection: hits, their analogues and other compounds. The true share with any hit is near 1.4%.
Dyrk1A ADPGlo: inhibitors of rat Dyrk1A kinase. Q63470. ADP-Glo luminescence, NFATc1 peptide. inhibition, % at 12.5 µM. hit rate 0.43% among 310,000. AID 504441; in the data active = inhibition above about 50%;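 note: plate controls were vehicle with enzyme for no effect and no enzyme for full effect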
CAL PDZ FP-1: blocks peptide binding to the human CAL PDZ domain | purified CAL PDZ, TMR-peptide fluorescence polarization, 1 h | inhibition, % at 24.9 µM | hit rate 0.92% among 300,000 | AID 602252;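 active = mean inhibition of at least 30% with at least half of replicates also reaching 30%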;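 note: 0% = DMSO neutral control and 100% = excess unlabeled competitor peptide PRC23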
PvdQ inh: P. aeruginosa PvdQ acylase inhibition | hit rate 0.063% among 340,000 | purified PvdQ acylase, fluorescence plate reader | inhibition, % at 10 µM | AID 488965; in the data active = inhibition above about 30%, passing the limit was not always enough;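 note: 0% = vehicle neutral wells and 100% = reference inhibitor wells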
Tb MetRS inh: Trypanosoma brucei MetRS inhibition | purified T. brucei MetRS, ATP depletion, Kinase-Glo luminescence | inhibition, % at 11.9 µM | hit rate 0.4% among 360,000;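 active = inhibition above a per-plate cutoff of the control wells' mean inhibition plus 3 SD, cut at about 5.5% in these data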;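 note: 0% = DMSO wells median and 100% = median of wells with control inhibitor compound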
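Dosing: 11.9 µM single point; system: parasite MetRS enzyme; technique: luminescence of leftover ATP; times: 15 min enzyme-compound preincubation, 2 h reaction, 10 min detection, 25 °C; replicates: each compound tested once; read-out basis: percent inhibition relative to median high and low control wells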
CDK5 inh: blocks human CDK5/p35 kinase activity; Q00535+Q15078; Recombinant CDK5/p35, ADP-Glo luminescence, 60 min; inhibition, % at 10 µM; hit rate 0.01% among 330,000; AID 488839;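 active = highest replicate inhibition of at least 50% and at least 75% of replicates reaching 50%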;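 note: plate controls were DMSO neutral control for no effect and GW8510 at 10 µM for full effect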
Target sequence (Q00535 whole entry, looked up): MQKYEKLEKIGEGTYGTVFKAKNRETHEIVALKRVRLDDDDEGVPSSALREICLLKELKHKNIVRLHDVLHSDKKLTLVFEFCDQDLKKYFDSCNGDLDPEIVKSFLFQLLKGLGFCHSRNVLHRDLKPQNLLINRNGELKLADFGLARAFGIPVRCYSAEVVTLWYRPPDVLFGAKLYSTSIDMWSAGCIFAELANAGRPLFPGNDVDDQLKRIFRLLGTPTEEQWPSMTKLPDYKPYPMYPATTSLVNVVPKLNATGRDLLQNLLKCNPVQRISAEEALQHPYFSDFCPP
Target sequence (Q15078 whole entry, looked up): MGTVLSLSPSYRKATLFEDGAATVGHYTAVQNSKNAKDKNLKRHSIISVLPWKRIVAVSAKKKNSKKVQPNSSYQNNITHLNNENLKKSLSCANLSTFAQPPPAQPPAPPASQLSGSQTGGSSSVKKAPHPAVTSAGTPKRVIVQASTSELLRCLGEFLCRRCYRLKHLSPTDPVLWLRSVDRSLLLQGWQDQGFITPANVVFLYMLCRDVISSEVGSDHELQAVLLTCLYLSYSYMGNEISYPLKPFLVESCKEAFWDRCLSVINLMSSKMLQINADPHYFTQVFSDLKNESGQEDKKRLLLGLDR
CAL PDZ FP-2: human CAL PDZ-peptide interaction inhibition. inhibition, % at 20 µM. Q9HD26. hit rate 0.02% among 330,000. purified CAL PDZ, TMR-peptide fluorescence polarization, 1 h;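 active = highest replicate inhibition of at least 40%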;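 note: plate controls were DMSO neutral control wells for no effect and unlabeled competitor peptide control wells for full effect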
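material = purified tagged CAL PDZ domain construct (CerCALP) | compound dosing = 20 µM, one dose | times = 1 h at RT | measured by = fluorescence polarization from S- and P-plane intensities, G-factor corrected | read-out = inhibition from polarization loss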
Numbers without * were called inactive.

S=c1[nH]c2ccccc2n1CCc1ccncc1 was read as Dyrk1A ADPGlo 30, CAL PDZ FP-1 -2, PvdQ inh -9, Tb MetRS inh 0, CDK5 inh 0 and CAL PDZ FP-2 0.
For CN(C)/C=C1\C=C2C(=O)c3ccccc3N2C1=O the results were CAL PDZ FP-1 56*, PvdQ inh -11, Tb MetRS inh -1, CDK5 inh 1 and CAL PDZ FP-2 1.
Screening CCN(CC)C(=O)CSc1nc(N)c(C#N)c(-c2cccs2)c1C#N returned Dyrk1A ADPGlo 3, CAL PDZ FP-1 -1, PvdQ inh -10, Tb MetRS inh 0, CDK5 inh -2 and CAL PDZ FP-2 -3.
`Cc1ccc(OCCSc2cc(C)nc(N)n2)cc1` gave Dyrk1A ADPGlo 5, CAL PDZ FP-1 -3, PvdQ inh 9, Tb MetRS inh -1, CDK5 inh -1 and CAL PDZ FP-2 0.
For O=C(Nc1cccc([N+](=O)[O-])c1)c1ccc(N2CCCC2=O)cc1 the results were Dyrk1A ADPGlo -3, CAL PDZ FP-1 69*, PvdQ inh -10, Tb MetRS inh 0, CDK5 inh -1 and CAL PDZ FP-2 0.
For COc1ccc(OCC(O)CNC(=O)c2ccc(Br)cc2)cc1 (stereo unspecified) the results were Dyrk1A ADPGlo 3, CAL PDZ FP-1 72*, PvdQ inh -10, Tb MetRS inh 1, CDK5 inh -2 and CAL PDZ FP-2 13.
For O=C(Nc1nccs1)c1ccc2ccccc2n1 the results were Dyrk1A ADPGlo 8, CAL PDZ FP-1 35*, PvdQ inh -16, Tb MetRS inh 0, CDK5 inh 3 and CAL PDZ FP-2 -2.
Screening O=C1CCN(CCc2ccccc2)CCN1[C@H](CO)c1ccccc1 returned Dyrk1A ADPGlo 6, CAL PDZ FP-1 -2, PvdQ inh 14, Tb MetRS inh 0, CDK5 inh 0 and CAL PDZ FP-2 1.
`O=[N+]([O-])c1nn(-c2ccc(Cl)cc2)n(O)c1=NCc1ccccc1` gave Dyrk1A ADPGlo 10, CAL PDZ FP-1 5, PvdQ inh 41*, Tb MetRS inh -1, CDK5 inh 2 and CAL PDZ FP-2 0.
`O=C(NNC(=O)C1CCC1)c1ccc(F)cc1` gave Tb MetRS inh 0.
For CCN(CC)c1ccc(-n2c(O)c(C=C3N=c4ccccc4=N3)sc2=S)cc1 the results were Dyrk1A ADPGlo -5, CAL PDZ FP-1 -5, PvdQ inh -9, Tb MetRS inh 0, CDK5 inh -1 and CAL PDZ FP-2 0.
CCCc1ccc2ccc3ccccc3c2n1 was read as Tb MetRS inh 0.
`O=S1(=O)N[C@@H](Cc2ccccc2)COc2cccc(N3CCN(Cc4ccccc4F)CC3)c21` gave Tb MetRS inh 0.
COc1ccccc1/C=C/C(=O)NNC(=O)c1cccs1 was read as Dyrk1A ADPGlo 0, CAL PDZ FP-1 71*, PvdQ inh -14, Tb MetRS inh 0, CDK5 inh -1 and CAL PDZ FP-2 -1.
Cc1cc(NC(=O)CSc2ccc(-c3cccc([N+](=O)[O-])c3)nn2)no1 was read as Dyrk1A ADPGlo -1, CAL PDZ FP-1 56*, PvdQ inh -19, Tb MetRS inh 0, CDK5 inh 3 and CAL PDZ FP-2 0.
Screening CCOC(=O)C1CCCN(C(=O)c2cncc(Br)c2)CC1 (stereo unspecified) returned Tb MetRS inh 0.
For Clc1ccc(OCCCc2nc(-c3cccnc3)no2)c(Cl)c1 the results were Dyrk1A ADPGlo 6, CAL PDZ FP-1 -2, PvdQ inh -5, Tb MetRS inh 2, CDK5 inh 1 and CAL PDZ FP-2 -1.
COc1ccc(CCNC(=O)c2cc3c(F)cccc3s2)cc1OC was read as Dyrk1A ADPGlo 9, CAL PDZ FP-1 70*, PvdQ inh -15, Tb MetRS inh 0, CDK5 inh 0 and CAL PDZ FP-2 -2.
`O=C(O)c1ccc(-n2cncn2)c([N+](=O)[O-])c1` gave Dyrk1A ADPGlo 10, CAL PDZ FP-1 0, PvdQ inh -8, Tb MetRS inh 1, CDK5 inh 2 and CAL PDZ FP-2 0.
Screening Cc1ccc(C)c(NC(=O)CSc2c(C)n[nH]c2C)c1 returned Dyrk1A ADPGlo -2, CAL PDZ FP-1 61*, PvdQ inh -17, Tb MetRS inh 0, CDK5 inh 0 and CAL PDZ FP-2 16.

High-throughput results: PubChem BioAssay, several laboratories
